Rows were chosen to be rich in hits. Some 2.8% of all compounds tested hit in one or more screens of this group.
CAL PDZ FP-1: inhibitors of human CAL PDZ peptide binding. Q9HD26. purified CAL PDZ, TMR-peptide fluorescence polarization, 1 h. inhibition, % at 24.9 µM. hit rate 0.92% among 300,000;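 active = mean inhibition of at least 30% with at least half of replicates also reaching 30%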
dFosB act: enhances mouse delta FosB homodimer DNA binding; purified delta FosB, TAMRA-CDK5 oligo fluorescence polarization; percent of positive-control signal above neutral wells; activation, % at 25 µM; hit rate 0.99% among 340,000; AID 493131;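 active = mean activation above about 17%, with every replicate also reaching it, limit read from the data, passing the limit was not always enough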
Target sequence (P13346 whole entry, looked up): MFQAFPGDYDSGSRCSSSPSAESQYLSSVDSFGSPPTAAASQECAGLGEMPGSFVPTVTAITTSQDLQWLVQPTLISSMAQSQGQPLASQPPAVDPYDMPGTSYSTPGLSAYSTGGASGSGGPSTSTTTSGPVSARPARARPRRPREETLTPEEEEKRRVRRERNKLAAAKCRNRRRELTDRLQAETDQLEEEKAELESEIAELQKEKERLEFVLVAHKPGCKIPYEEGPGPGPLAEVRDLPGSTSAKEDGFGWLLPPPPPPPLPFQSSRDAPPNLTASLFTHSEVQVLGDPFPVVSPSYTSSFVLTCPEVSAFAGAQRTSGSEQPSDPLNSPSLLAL
CAL PDZ FP-2: inhibitors of human CAL PDZ peptide binding; Q9HD26; purified CAL PDZ, TMR-peptide fluorescence polarization, 1 h; inhibition, % at 20 µM; hit rate 0.02% among 330,000; AID 504414;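 active = highest replicate inhibition of at least 40%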
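Control set: unlabelled peptide and DMSO controls / Material: purified CerCALP PDZ construct / Timing: 1 h incubation at room temperature before polarization reading / Doses: 20 µM, one dose / Detection: fluorescence polarization (mP)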
SR-BI uptake up: enhances SR-BI lipid uptake from DiI-HDL; activation, % at 12.5 µM; AID 504775; hit rate 0.096% among 320,000; CHO ldlA[mSR-BI] cells, DiI-HDL uptake fluorescence, 3 h; 100 = double the neutral-control signal;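 active = mean replicate activation of at least 60% and every replicate at or above 60%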
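Test system: SR-BI-overexpressing, LDLR-lacking CHO cells; Medium: Ham's F12 with 0.5% BSA, HEPES 25 mM, pH 7.4; Schedule: 3 h, 37 °C; Technique: bottom-read fluorescence, 550/595 nm.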
SR-BI HDL uptake: blocks mouse SR-BI lipid uptake from DiI-HDL | Q61009 | ldlA[mSR-BI] CHO cells, DiI-HDL uptake fluorescence, 3 h | inhibition, % at 12.5 µM | hit rate 0.96% among 320,000 | AID 488896;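 active = mean replicate inhibition of at least 70% and a set share of replicates each scoring 70 or more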
Hits are given with their value; 0 = inactive; - = no result given.

SMILES	CAL PDZ FP-1	dFosB act	CAL PDZ FP-2	SR-BI uptake up	SR-BI HDL uptake
O=C(CN1CCN(CC(=O)Nc2ccccc2F)CC1)Nc1cccc(F)c1	0	0	0	0	0
COc1ccccc1OCCn1cc(/C=N/NC(N)=S)c2ccccc21	-	0	0	0	77
NNc1nc2c(F)cc(F)cc2s1	0	0	0	0	0
COc1ccc(-c2csc(NC(=O)c3cccc(N4C(=O)CCC4=O)c3)n2)cc1C	0	0	0	0	0
O=C(COC(=O)/C=C/c1ccccc1[N+](=O)[O-])Nc1ccc(S(=O)(=O)N2CCOCC2)cc1	35	0	0	0	0
CC(C)Cc1nnc(NC(=O)CCC(=O)N2CCN(c3ccc(Cl)cc3)CC2)s1	0	0	0	0	0
COc1ccc(OCCn2cc(C=O)c3ccccc32)cc1	0	0	0	0	0
Cc1sc2ncn(CC(=O)N3CCC(C(N)=O)CC3)c(=O)c2c1S(=O)(=O)N1CCOCC1	-	0	0	-	-
COc1cccc(-c2nc(NC(C)(C)C)c3ccccc3n2)c1O	0	0	0	0	84
CN(CCOc1ccccc1)C(=O)c1ccc(N2CCCC2)c([N+](=O)[O-])c1	-	0	0	-	-
COc1ccc(C(=O)NCc2nnc(SCC(=O)NCc3ccco3)o2)cc1OC	0	0	0	0	0
CCOc1ccc(N2CC(C(=O)Nc3cccc(S(=O)(=O)NC4=NCCC4)c3)CC2=O)cc1 (centres undefined)	45	0	0	-	-
COc1cc(C(=O)Nc2ccc3c(c2)Cc2ccccc2-3)cc(OC)c1OC	0	0	0	0	0
CC(C)(C)OC(=O)N(Cc1ccccc1)Cc1cccc(OCc2cccc(NC(=O)c3ccccc3)c2)c1	0	0	0	0	73
FC(F)(F)c1ccccc1NC(=S)N1CCCC1	50	0	0	0	0
COc1ccc(/C=N/n2c(=O)[nH]c3c([nH]c4ccc(F)cc43)c2=O)cc1CN1CCCCC1	0	31	0	0	0
COc1ccc(S(=O)(=O)N2CCC(C(=O)NCCC(=O)Nc3cccc(Cl)c3)CC2)cc1	41	0	0	0	0
CC1CN(S(=O)(=O)c2ccc(F)cc2)C(C)N1C(=O)N1CCOCC1 (centres undefined)	0	0	0	0	0
COCCn1cnc2c(c1=O)c1nc3ccccc3nc1n2/N=C/c1cccc(OC)c1	34	0	0	0	0
CN(CC(=O)NCCCN1CCOCC1)S(=O)(=O)c1ccc(Br)cc1	0	0	0	0	78
COCC(C)N1CCC(Oc2cccc(C(=O)NCCc3ccccc3)c2)CC1 (centres undefined)	49	0	0	0	0
Cc1ccc(SCC(=O)Nc2ccc3c(c2)C(=O)N(C)C3=O)cc1	179	0	0	0	0
CCc1ccc(S(=O)(=O)N/N=C\c2cn(CC(N)=O)c3ccccc23)cc1	0	0	0	0	0
Cc1nc2ccccc2c(=O)n1/N=C/c1ccc2ccccc2c1O	0	0	0	0	90
Cc1ccc(O)c(NC2=C(Cl)C(=O)N(Cc3ccccc3)C2=O)c1	-	0	0	0	77
SMILES	CAL PDZ FP-1	dFosB act	CAL PDZ FP-2	SR-BI uptake up	SR-BI HDL uptake
COc1ccccc1CNC(=O)N1CCN(c2ccccc2Cl)CC1	-	0	0	0	0
O=C(CCN1C(=O)C2C3CCC(C3)C2C1=O)Nc1cccc(Cl)c1 (centres undefined)	0	0	0	0	0
CC(=O)c1cccc(OCC(=O)N(C)CC(=O)NCc2ccco2)c1	0	0	0	0	0
O=C(N/N=C/c1cn(-c2ccccc2)nc1-c1ccc(F)cc1)c1ccc2c(c1)OCO2	0	0	0	0	74.0
Cc1nc2nc(C)n(CCN3CCOCC3)c(=O)c2c(-c2cccc([N+](=O)[O-])c2)c1C(=O)CCCCCCCCCCN1CCC(c2ccccc2)(c2ccccc2)CC1	0	37	0	0	0
COc1ccc([C@H]2CC(=O)C=C(c3ccc(Cl)c(C(F)(F)F)c3)C2)cc1OC	0	0	0	0	0
CCOC(=O)C1=C(CN2CCN(C(=O)c3ccco3)CC2)NC(=O)NC1c1ccc(OC(C)C)cc1 (centres undefined)	0	0	0	0	78
O=C(C1CCN(S(=O)(=O)c2ccccc2)CC1)N1CCCCCC1	0	0	0	0	0
Cc1cccc(NC(=O)c2sccc2-n2cccc2)c1C	32	0	-	0	0
O=C1C2C3C=CC(CC3)C2C(=O)N1c1cccc(Br)c1 (centres undefined)	0	0	0	0	0
NS(=O)(=O)c1ccc(CNC(=O)/C=C/c2c(F)cccc2Cl)cc1	70	0	0	0	0
COc1ccc(CCN(C)C(=O)C2CCN(Cc3cccc(OC)c3OC)CC2)cc1OC	37	0	0	0	0
CC1(c2ccc(OC(F)F)cc2)NC(=O)N(CC(=O)c2ccc3c(c2)OCO3)C1=O (centres undefined)	0	0	0	0	0
Cc1cccc(Oc2ccc(N)cc2)c1	0	0	0	0	0
CC(Sc1nc(-c2ccccc2)cc(C(F)(F)F)n1)C(=O)NCCN1CCOCC1 (centres undefined)	0	0	0	0	73
Cc1ccc(-c2noc(-c3ccoc3C)n2)cc1	0	0	0	0	0
CC1(c2nnc(-c3cccc(Cl)c3)o2)CC(c2cccc([N+](=O)[O-])c2)=NO1 (centres undefined)	0	0	0	0	0
COc1ccc(NS(=O)(=O)c2ccc(O)c(C(=O)OCC(=O)N3CC(C)OC(C)C3)c2)cc1 (centres undefined)	-	0	0	0	0
Cc1ccc(C(=O)N2CCC(N3CCC(C(=O)N4CCOCC4)CC3)CC2)cc1C	74	0	0	0	0
CCCN1CCC(=O)N([C@H](CSc2ccc(OC)cc2)c2ccccc2)CC1	0	0	0	0	0
O=C(NC1CCCCC1)N1CCN(c2nc(-c3ccccc3)cs2)CC1	58.8	0	0	0	0
Cc1ccc(/C=C/C(=O)Nc2ccc([N+](=O)[O-])cc2)o1	0	0	0	0	75

High-throughput results as filed in PubChem BioAssay.
